Each compound was assayed against T1, UniProt Q8VGZ2. Details: stereoisomer not certain.
T1 sequence (whole entry): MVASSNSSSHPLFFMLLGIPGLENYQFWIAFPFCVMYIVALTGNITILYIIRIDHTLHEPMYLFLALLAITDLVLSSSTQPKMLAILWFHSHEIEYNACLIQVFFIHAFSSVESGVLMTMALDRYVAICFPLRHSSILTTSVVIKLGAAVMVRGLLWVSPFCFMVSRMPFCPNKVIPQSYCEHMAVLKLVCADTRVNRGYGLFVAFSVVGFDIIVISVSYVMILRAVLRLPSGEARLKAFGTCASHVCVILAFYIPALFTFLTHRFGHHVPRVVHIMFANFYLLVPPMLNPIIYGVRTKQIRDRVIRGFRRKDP
Summary of the method: (§1)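 Values were gathered from published papers (main text and supplementary material), with extra details requested from the original authors when needed, and checked for typos and inconsistencies. Each receptor–molecule pair is called responsive (active) if the original authors judged the measured signal statistically different from baseline, and non-responsive (inactive) otherwise. Assay methods varied by source, often transient mammalian cell-line luciferase assays. Recorded details include cell line, G-protein, co-transfected protein and tags.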

Row | SMILES | odorant receptor agonist call
1 | Cc1ccc(OC(=O)C(C)C)cc1 | inactive
2 | CCCCCCC(=O)OCCCC | inactive
3 | Cc1ccc2c(c1)OCC(=O)CO2 | inactive
4 | CCCCCC(=Cc1ccccc1)C(OC)OC | inactive
5 | O=C(O)CCCCCCCCC(=O)O | inactive
6 | CCCCCCCOC(=O)C(C)C | inactive
7 | CCCCCC(C)O (stereo not given) | inactive
8 | C=C(CC)CCCC(C)(C)O | inactive
9 | Cc1ccc(C(C)C)cc1 | inactive
10 | CCc1nccnc1CC | inactive
11 | COc1nccnc1C | inactive
12 | CCCCCOC(=O)CCC | inactive
13 | CC(=O)OC1(C)CCC23CC1C(C)(C)C2CCC3C (stereo not given) | active
14 | CC(C)=C1CCC(C)CC1=O (stereo not given) | inactive
15 | CCSCC | inactive
16 | CC(=O)C=CC1=C(C)CCCC1(C)C | inactive
17 | CSSCc1ccco1 | inactive
18 | CCCC(C)C(=O)OCC (stereo not given) | inactive
19 | CC1CC=CCCCCCCCCCC(=O)C1 (stereo not given) | inactive
20 | OCCc1ccccc1 | inactive
21 | CC(C)CCN | inactive
22 | OCC=Cc1ccccc1 | inactive
23 | CCC(C)c1nccnc1OC (stereo not given) | inactive
24 | CCCC=O | inactive

The compounds below were run against T2, UniProt Q8VGZ7. Details: stereoisomer not certain.
T2 sequence (whole entry): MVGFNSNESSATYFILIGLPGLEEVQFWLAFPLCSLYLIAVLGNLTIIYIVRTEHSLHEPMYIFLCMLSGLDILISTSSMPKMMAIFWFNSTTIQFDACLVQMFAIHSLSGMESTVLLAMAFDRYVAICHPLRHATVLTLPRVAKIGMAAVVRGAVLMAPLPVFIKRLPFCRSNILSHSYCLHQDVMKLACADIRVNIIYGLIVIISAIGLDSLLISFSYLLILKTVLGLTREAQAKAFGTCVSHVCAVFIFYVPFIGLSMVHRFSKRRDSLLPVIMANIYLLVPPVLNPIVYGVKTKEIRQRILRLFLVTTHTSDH
Summary of the method: as §1

Row | SMILES | odorant receptor agonist call
25 | Cc1ccc(OC(=O)C(C)C)cc1 | inactive
26 | CCCCCCC(=O)OCCCC | inactive
27 | Cc1ccc2c(c1)OCC(=O)CO2 | inactive
28 | CCCCCC(=Cc1ccccc1)C(OC)OC | inactive
29 | O=C(O)CCCCCCCCC(=O)O | inactive
30 | CCCCCCCOC(=O)C(C)C | inactive
31 | CCCCCC(C)O (stereo not given) | inactive
32 | C=C(CC)CCCC(C)(C)O | inactive
33 | Cc1ccc(C(C)C)cc1 | inactive
34 | CCc1nccnc1CC | inactive
35 | COc1nccnc1C | inactive
36 | CCCCCOC(=O)CCC | inactive
37 | CC(=O)OC1(C)CCC23CC1C(C)(C)C2CCC3C (stereo not given) | inactive
38 | CC(C)=C1CCC(C)CC1=O (stereo not given) | inactive
39 | CCSCC | inactive
40 | CC(=O)C=CC1=C(C)CCCC1(C)C | inactive
41 | CSSCc1ccco1 | inactive
42 | CCCC(C)C(=O)OCC (stereo not given) | inactive
43 | CC1CC=CCCCCCCCCCC(=O)C1 (stereo not given) | inactive
44 | OCCc1ccccc1 | inactive
45 | CC(C)CCN | inactive
46 | OCC=Cc1ccccc1 | inactive
47 | CCC(C)c1nccnc1OC (stereo not given) | inactive
48 | CCCC=O | inactive

The compounds below were run against T3, UniProt Q8VH16. Details: stereoisomer not certain.
T3 sequence (whole entry): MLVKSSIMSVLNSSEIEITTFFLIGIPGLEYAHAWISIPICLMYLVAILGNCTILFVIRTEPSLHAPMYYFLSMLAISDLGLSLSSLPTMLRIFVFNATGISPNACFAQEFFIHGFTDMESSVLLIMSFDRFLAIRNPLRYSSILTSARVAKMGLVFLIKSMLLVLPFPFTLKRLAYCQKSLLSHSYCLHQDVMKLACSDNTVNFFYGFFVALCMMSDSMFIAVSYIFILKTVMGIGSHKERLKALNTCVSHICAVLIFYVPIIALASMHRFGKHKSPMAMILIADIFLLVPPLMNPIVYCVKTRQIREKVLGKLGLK
Summary of the method: as §1

Row | SMILES | odorant receptor agonist call
49 | Cc1ccc(OC(=O)C(C)C)cc1 | inactive
50 | CCCCCCC(=O)OCCCC | inactive
51 | Cc1ccc2c(c1)OCC(=O)CO2 | inactive
52 | CCCCCC(=Cc1ccccc1)C(OC)OC | inactive
53 | O=C(O)CCCCCCCCC(=O)O | inactive
54 | CCCCCCCOC(=O)C(C)C | inactive
55 | CCCCCC(C)O (stereo not given) | inactive
56 | C=C(CC)CCCC(C)(C)O | inactive
57 | Cc1ccc(C(C)C)cc1 | inactive
58 | CCc1nccnc1CC | inactive
59 | COc1nccnc1C | inactive
60 | CCCCCOC(=O)CCC | inactive
61 | CC(=O)OC1(C)CCC23CC1C(C)(C)C2CCC3C (stereo not given) | inactive
62 | CC(C)=C1CCC(C)CC1=O (stereo not given) | inactive
63 | CCSCC | inactive
64 | CC(=O)C=CC1=C(C)CCCC1(C)C | inactive
65 | CSSCc1ccco1 | inactive
66 | CCCC(C)C(=O)OCC (stereo not given) | inactive
67 | CC1CC=CCCCCCCCCCC(=O)C1 (stereo not given) | inactive
68 | OCCc1ccccc1 | inactive
69 | CC(C)CCN | inactive
70 | OCC=Cc1ccccc1 | inactive
71 | CCC(C)c1nccnc1OC (stereo not given) | inactive
72 | CCCC=O | inactive

Each compound was assayed against T4, UniProt Q8VH20. Details: stereoisomer not certain.
T4 sequence (whole entry): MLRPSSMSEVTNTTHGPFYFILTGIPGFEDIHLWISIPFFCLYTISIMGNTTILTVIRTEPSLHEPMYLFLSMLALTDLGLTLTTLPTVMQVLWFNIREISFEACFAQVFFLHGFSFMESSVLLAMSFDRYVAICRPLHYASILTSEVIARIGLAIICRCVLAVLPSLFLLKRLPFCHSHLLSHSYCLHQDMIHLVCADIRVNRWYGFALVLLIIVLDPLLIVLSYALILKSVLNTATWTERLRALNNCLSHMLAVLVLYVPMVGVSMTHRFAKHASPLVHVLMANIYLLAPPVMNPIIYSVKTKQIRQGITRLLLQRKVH
Summary of the method: as §1

Row | SMILES | odorant receptor agonist call
73 | Cc1ccc(OC(=O)C(C)C)cc1 | inactive
74 | CCCCCCC(=O)OCCCC | inactive
75 | Cc1ccc2c(c1)OCC(=O)CO2 | inactive
76 | CCCCCC(=Cc1ccccc1)C(OC)OC | inactive
77 | O=C(O)CCCCCCCCC(=O)O | inactive
78 | CCCCCCCOC(=O)C(C)C | inactive
79 | CCCCCC(C)O (stereo not given) | inactive
80 | C=C(CC)CCCC(C)(C)O | inactive
81 | Cc1ccc(C(C)C)cc1 | inactive
82 | CCc1nccnc1CC | inactive
83 | COc1nccnc1C | inactive
84 | CCCCCOC(=O)CCC | inactive
85 | CC(=O)OC1(C)CCC23CC1C(C)(C)C2CCC3C (stereo not given) | active
86 | CC(C)=C1CCC(C)CC1=O (stereo not given) | inactive
87 | CCSCC | inactive
88 | CC(=O)C=CC1=C(C)CCCC1(C)C | inactive
89 | CSSCc1ccco1 | inactive
90 | CCCC(C)C(=O)OCC (stereo not given) | inactive
91 | CC1CC=CCCCCCCCCCC(=O)C1 (stereo not given) | inactive
92 | OCCc1ccccc1 | inactive
93 | CC(C)CCN | inactive
94 | OCC=Cc1ccccc1 | inactive
95 | CCC(C)c1nccnc1OC (stereo not given) | inactive
96 | CCCC=O | inactive

The compounds below were run against T5, UniProt Q8VH21. Details: stereoisomer not certain.
T5 sequence (whole entry): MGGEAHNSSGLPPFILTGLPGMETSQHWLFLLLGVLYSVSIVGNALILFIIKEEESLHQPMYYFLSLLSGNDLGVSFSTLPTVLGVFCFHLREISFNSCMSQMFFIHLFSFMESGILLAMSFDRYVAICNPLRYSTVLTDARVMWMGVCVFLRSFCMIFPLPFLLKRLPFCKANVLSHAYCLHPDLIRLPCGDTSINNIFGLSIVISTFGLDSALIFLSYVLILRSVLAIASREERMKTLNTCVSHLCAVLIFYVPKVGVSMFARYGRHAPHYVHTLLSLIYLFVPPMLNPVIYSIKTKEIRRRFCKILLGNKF
Summary of the method: as §1

Row | SMILES | odorant receptor agonist call
97 | Cc1ccc(OC(=O)C(C)C)cc1 | inactive
98 | CCCCCCC(=O)OCCCC | inactive
99 | Cc1ccc2c(c1)OCC(=O)CO2 | inactive
100 | CCCCCC(=Cc1ccccc1)C(OC)OC | inactive
101 | O=C(O)CCCCCCCCC(=O)O | inactive
102 | CCCCCCCOC(=O)C(C)C | inactive
103 | CCCCCC(C)O (stereo not given) | inactive
104 | C=C(CC)CCCC(C)(C)O | inactive
105 | Cc1ccc(C(C)C)cc1 | inactive
106 | CCc1nccnc1CC | inactive
107 | COc1nccnc1C | inactive
108 | CCCCCOC(=O)CCC | inactive
109 | CC(=O)OC1(C)CCC23CC1C(C)(C)C2CCC3C (stereo not given) | inactive
110 | CC(C)=C1CCC(C)CC1=O (stereo not given) | inactive
111 | CCSCC | inactive
112 | CC(=O)C=CC1=C(C)CCCC1(C)C | inactive
113 | CSSCc1ccco1 | inactive
114 | CCCC(C)C(=O)OCC (stereo not given) | inactive
115 | CC1CC=CCCCCCCCCCC(=O)C1 (stereo not given) | inactive
116 | OCCc1ccccc1 | inactive
117 | CC(C)CCN | inactive
118 | OCC=Cc1ccccc1 | inactive
119 | CCC(C)c1nccnc1OC (stereo not given) | inactive
120 | CCCC=O | inactive

From the M2OR odorant receptor database
